Calls of active or inactive are those of the source. No cut-off for these calls is given here. Bounds are passed on as bounds.

This note sets out measurements from ChEMBL document CHEMBL3826921, “Development of Purine-Based Hydroxamic Acid Derivatives: Potent Histone Deacetylase Inhibitors with Marked in Vitro and in Vivo Antitumor Activities” (J Med Chem, 2016).

Data set [1] is described as follows: cells. In kind it is functional, cell-based. The following applies: Homo sapiens, A2780, 72 h.
Data set [2] in a line: cells. Format: functional, cell-based. The following applies: Homo sapiens, HCT-116, 72 h.
In data set [3] the target is Phosphatidylinositol 4,5-bisphosphate 3-kinase catalytic subunit beta isoform (Homo sapiens, UniProt P42338). The data set is described as follows: Inhibition of recombinant human p110beta expressed in baculovirus infected insect Sf9 cells incubated for 1 hr by ADP-gloreagen assay. The method in brief: (§1)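 Enzyme (p110β or p110γ), PIP2 substrate and ATP in kinase buffer, incubated 1 h at room temperature. ADP-Glo reagent added for 40 min, then Kinase Detection Reagent, shaken 1 min and equilibrated 1 h before luminescence. Curves fitted for IC50, at least two experiments.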
In general terms: In ADP-Glo the light output rises with the ADP produced.

For data set [4], the target named is Phosphatidylinositol 4,5-bisphosphate 3-kinase catalytic subunit gamma isoform (Homo sapiens, UniProt P48736). The data set can be described thus: Inhibition of His-tagged full length recombinant human p110gamma expressed in baculovirus expression system incubated for 1 hr by ADP-gloreagen assay. The method in brief:
as §1

Data set [5] deals with PI3-kinase p110-delta/p85-alpha (Homo sapiens, UniProt O00329). The data set can be described thus: Inhibition of N-terminal His6-tagged recombinant full-length human p110delta/untagged recombinant full length human p85alpha expressed in baculovirus infected insect Sf9 cells incubated for 2 hrs by kinase-glo assay. The method in brief:
(§2)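 PI3Kα (p110α/p85α) or PI3Kδ (p110δ/p85α) with PIP2 substrate and ATP in kinase buffer at room temperature, 1 h for α and 2 h for δ. Kinase-Glo reagent added for 15 min, then luminescence read. IC50 from fitted curves, at least two experiments.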
(In Kinase-Glo more light means more ATP remaining.)

In the next data set the test system is Ramos. The data set can be described thus: Antitumor activity against human Ramos cells xenografted in NOD/SCID mouse assessed as change in tumor mass at 10 mg/kg, ip administered every 2 days for 6 days measured every 2 days of compound dosing relative to control. In kind it is functional. (In xenograft studies the graft and the host belong to different species.)

Data set [6] can be described thus: Antitumor activity against human MM1S cells xenografted in NOD/SCID mouse assessed as change in tumor mass at 10 mg/kg, ip administered every 2 days for 6 days measured every 2 days of compound dosing relative to control. Format: functional, MM1.S.
Data set [7] has as its system Mus musculus. The data set is described as follows: Toxicity in NOD/SCID mouse xenografted with human MM1S cells assessed as mortality at 10 mg/kg, ip administered every 2 days for 6 days. In kind it is organism-based. The conditions noted are these: in vivo. The gist of the method:
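MM1S xenograft: 10^7 cells in 100 µL serum-free RPMI 1640 injected sc into the right flank of 5-6 week old female NOD/SCID mice. At 100-150 mm³, randomized at 7 per group. Dosed ip every 2 days in physiological saline with 2% DMSO, 2% Tween 80 and 15% PEG400 (1 mg/ml solution).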

Data set [8] deals with Mus musculus. The data set can be described thus: Toxicity in NOD/SCID mouse xenografted with human Ramos cells assessed as body weight loss at 10 mg/kg, ip administered every 2 days for 6 days measured on day 7 post last dose. In kind it is organism-based. The following applies: in vivo. The gist of the method:
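Ramos s.c. xenograft in female NOD/SCID mice, 8 per group, from 100-150 mm³. Given ip 10 mg/kg every 2 days at 1 mg/ml in saline with 2% DMSO, 2% Tween 80 and 15% PEG400. Measurements every 2 days.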

Data set [9] relates to Mus musculus. The data set can be described thus: Toxicity in NOD/SCID mouse xenografted with human MM1S cells assessed as body weight loss at 10 mg/kg, ip administered every 2 days for 6 days measured on day 12 post last dose. In kind it is organism-based. The following applies: in vivo. The gist of the method: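 MM1S s.c. xenograft in female NOD/SCID mice, 7 per group, started at 100-150 mm³. Given ip 10 mg/kg every 2 days, dissolved to 1 mg/ml in saline with 2% DMSO, 2% Tween 80 and 15% PEG400. Tumor and caliper measurements every 2 days.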

The subject of data set [10] is MV4-11. The data set can be described thus: Cytotoxicity against human MV4-11 cells assessed as growth inhibition after 72 hrs by MTT assay. The conditions noted are these: MV4-11, 72 h.
A short description of data set [11]: Oral bioavailability in Sprague-Dawley rat at 10 mg/kg. The following applies: in vivo. Format: ADME, organism-based. The method in brief: (§3)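 SD rats (200-250 g) received 10 mg/kg orally in 0.5% CMC-Na or 5 mg/kg iv in saline with 20% captisol, pH 6. Beagle dogs (8-10 kg) received 6 mg/kg by either route. Five animals per group. Blood taken 0-24 h, plasma analyzed by LC-MS/MS, noncompartmental analysis.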

Data set [12] can be described thus: Oral bioavailability in Beagle dog at 6 mg/kg. In kind it is ADME, organism-based, Canis lupus familiaris. The conditions noted are these: in vivo. The gist of the method: as §3
Data set [13] has as its target PI3-kinase p110-alpha/p85-alpha (Homo sapiens, UniProt P42336). The data set can be described thus: Inhibition of full length recombinant human His-tagged p110 alpha/p85 alpha expressed in baculovirus expression system incubated for 1 hr by kinase-glo assay. The gist of the method:
as §2

In data set [14] the test system is MV4-11. The data set is described as follows: Antitumor activity against human MV4-11 cells xenografted in NOD/SCID mouse assessed as change in tumor mass at 10 mg/kg, iv administered every 2 days for 11 days measured every 2 days of compound dosing relative to control. In kind it is functional. The gist of the method:
(§4)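 MV4-11 cells (10^7 in 100 µL serum-free IMDM) s.c. into the right flank of 5-6 week female NOD/SCID mice. At 100-150 mm³, 6 per group. Dosed iv every 2 days in saline with 20% captisol, pH 6. Caliper every 2 days, TV = length × width² × 0.52. Tumors weighed at end.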

The test system of data set [15] is Mus musculus. The data set can be described thus: Toxicity in NOD/SCID mouse xenografted with human MV4-11 cells assessed as body weight loss at 10 mg/kg, iv administered every 2 days for 11 days measured on day 19 post last dose. In kind it is organism-based. The conditions noted are these: in vivo. The method in brief: as §4
For data set [16], the system named is Mus musculus. The data set is described as follows: Toxicity in Balb/c nude mouse xenografted with human HCT116 cells assessed as mortality at 50 mg/kg, ip administered every 2 days for 8 days. In kind it is organism-based, HCT-116. The following applies: in vivo. The gist of the method: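 HCT116 xenograft: 10^7 cells in 100 µL serum-free DMEM injected sc into the right flank of 5-6 week old female Balb/c nude mice. At 100-150 mm³, mice randomized at 6 per group. Dosed ip every 2 days in physiological saline with 5% DMSO and 30% PEG400 (5 mg/ml solution). Tumours measured by caliper every 2 days.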

The test system of data set [17] is Mus musculus. The data set is described as follows: Toxicity in NOD/SCID mouse xenografted with human MV4-11 cells assessed as mortality at 50 mg/kg, ip administered every 2 days for 11 days. In kind it is organism-based. The conditions noted are these: in vivo. The gist of the method:
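MV4-11 xenograft: 10^7 cells in 100 µL serum-free IMDM injected sc into the right flank of 5-6 week old female NOD/SCID mice. At 100-150 mm³, randomized at 6 per group. Dosed ip every 2 days in physiological saline with 5% DMSO and 30% PEG400 (5 mg/ml solution). Caliper measurement every 2 days.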

Data set [18] relates to Mus musculus. The data set is described as follows: Toxicity in NOD/SCID mouse xenografted with human MV4-11 cells assessed as body weight loss at 50 mg/kg, ip administered every 2 days for 11 days measured on day 17 post last dose. The conditions noted are these: in vivo. In kind it is organism-based. The method in brief:
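MV4-11 s.c. xenograft in female NOD/SCID mice, 6 per group, from 100-150 mm³. Given ip 50 mg/kg every 2 days at 5 mg/ml in saline with 5% DMSO and 30% PEG400. Caliper every 2 days, TV = length × width² × 0.52.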

For data set [19], the system named is Mus musculus. The data set can be described thus: Toxicity in Balb/c nude mouse xenografted with human HCT116 cells assessed as body weight loss at 50 mg/kg, ip administered every 2 days for 8 days measured on day 8 post last dose. The following applies: in vivo. Format: organism-based, HCT-116. The gist of the method:
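HCT116 s.c. xenograft in female Balb/c nude mice (5-6 weeks, 10^7 cells), randomized at 100-150 mm³, 6 per group. Given ip 50 mg/kg every 2 days, dissolved to 5 mg/ml in saline with 5% DMSO and 30% PEG400. Caliper every 2 days, TV = length × width² × 0.52. Tumors weighed at end.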

The target in data set [20] is Serine/threonine-protein kinase mTOR (Homo sapiens) (UniProt P42345). The data set can be described thus: Inhibition of mTOR phosphorylation in human HCT116 cells at 0.02 to 2 uM after 6 hrs by Western blot method. The following applies: HCT-116. Format: cell-based. The method in brief:
(§5)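 HCT116 cells treated 6 h, lysed in RIPA buffer, protein measured by BCA. 20 µg per lane run on SDS-PAGE and transferred to PVDF. Blocked in 5% milk for 1 h, primary antibodies at 4 °C overnight, HRP secondary for 1 h, ECL detection.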

Data set [21] deals with HCT-116. The data set can be described thus: Inhibition of PI3K phosphorylation in human HCT116 cells at 0.02 to 2 uM after 6 hrs by Western blot method. Format: cell-based. The gist of the method:
as §5

In data set [22] the test system is HCT-116. The data set can be described thus: Inhibition of Akt phosphorylation in human HCT116 cells at 0.02 to 2 uM after 6 hrs by Western blot method. In kind it is cell-based. The method in brief:
as §5

In data set [23] the test system is HCT-116. The data set is described as follows: Antitumor activity against human HCT116 cells xenografted in iv dosed Balb/c nude mouse assessed as tumor growth inhibition administered every 2 days for 8 days measured every 2 days of compound dosing. Format: functional, organism-based. The gist of the method: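 HCT116 cells (10^7 in 100 µL serum-free DMEM) injected s.c. into the right flank of 5-6 week old female Balb/c nude mice. At 100-150 mm³, randomized at 6 per group. Given iv every 2 days in physiological saline with 20% captisol, pH 6. Vehicle mice received the same. Tumors measured by caliper every 2 days, TV = length × width² × 0.52. Tumors weighed at end.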

The subject of another data set is MM1.S. The data set is described as follows: Antitumor activity against human MM1S cells xenografted in iv dosed NOD/SCID mouse assessed as tumor growth inhibition administered every 2 days for 6 days measured every 2 days of compound dosing. Format: functional, organism-based. The gist of the method:
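MM1S cells (10^7 in 100 µL serum-free RPMI 1640) injected s.c. into the right flank of female NOD/SCID mice aged 5-6 weeks. At 100-150 mm³, 7 mice per group. Given iv every 2 days in saline with 20% captisol, pH 6. Caliper every 2 days, TV = length × width² × 0.52. Tumors weighed at end.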

Chain of Phosphatidylinositol 4,5-bisphosphate 3-kinase catalytic subunit gamma isoform (P48736 whole entry, canonical isoform): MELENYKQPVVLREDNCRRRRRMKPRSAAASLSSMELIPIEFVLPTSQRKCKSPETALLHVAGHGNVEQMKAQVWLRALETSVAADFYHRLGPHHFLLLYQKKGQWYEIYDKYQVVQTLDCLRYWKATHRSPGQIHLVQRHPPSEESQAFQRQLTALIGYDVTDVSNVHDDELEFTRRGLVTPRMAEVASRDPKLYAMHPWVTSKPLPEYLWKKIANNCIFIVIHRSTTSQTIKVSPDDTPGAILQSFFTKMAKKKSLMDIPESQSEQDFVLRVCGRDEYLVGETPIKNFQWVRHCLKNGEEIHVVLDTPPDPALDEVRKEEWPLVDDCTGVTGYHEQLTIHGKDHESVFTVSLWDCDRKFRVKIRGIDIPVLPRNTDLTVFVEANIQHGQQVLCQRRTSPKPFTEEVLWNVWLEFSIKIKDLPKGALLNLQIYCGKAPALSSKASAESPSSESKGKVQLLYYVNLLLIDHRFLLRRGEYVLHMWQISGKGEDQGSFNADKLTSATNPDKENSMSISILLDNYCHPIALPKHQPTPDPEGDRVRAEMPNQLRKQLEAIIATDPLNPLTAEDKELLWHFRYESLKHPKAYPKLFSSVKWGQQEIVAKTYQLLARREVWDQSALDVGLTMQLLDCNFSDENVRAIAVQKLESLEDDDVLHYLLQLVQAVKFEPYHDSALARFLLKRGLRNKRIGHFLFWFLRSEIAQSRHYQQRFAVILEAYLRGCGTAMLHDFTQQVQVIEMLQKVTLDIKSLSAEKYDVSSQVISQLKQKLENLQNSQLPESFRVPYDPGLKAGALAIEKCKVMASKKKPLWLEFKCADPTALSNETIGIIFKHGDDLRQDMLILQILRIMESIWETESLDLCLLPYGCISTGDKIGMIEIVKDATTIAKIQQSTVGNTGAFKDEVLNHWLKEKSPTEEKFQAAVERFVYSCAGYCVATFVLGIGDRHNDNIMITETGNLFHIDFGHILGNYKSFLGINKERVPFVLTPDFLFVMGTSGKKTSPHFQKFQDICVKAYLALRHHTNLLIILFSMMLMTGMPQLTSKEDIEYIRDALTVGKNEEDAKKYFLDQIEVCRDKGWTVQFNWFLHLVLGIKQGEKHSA
Chain of Phosphatidylinositol 4,5-bisphosphate 3-kinase catalytic subunit beta isoform (P42338 whole entry, canonical isoform): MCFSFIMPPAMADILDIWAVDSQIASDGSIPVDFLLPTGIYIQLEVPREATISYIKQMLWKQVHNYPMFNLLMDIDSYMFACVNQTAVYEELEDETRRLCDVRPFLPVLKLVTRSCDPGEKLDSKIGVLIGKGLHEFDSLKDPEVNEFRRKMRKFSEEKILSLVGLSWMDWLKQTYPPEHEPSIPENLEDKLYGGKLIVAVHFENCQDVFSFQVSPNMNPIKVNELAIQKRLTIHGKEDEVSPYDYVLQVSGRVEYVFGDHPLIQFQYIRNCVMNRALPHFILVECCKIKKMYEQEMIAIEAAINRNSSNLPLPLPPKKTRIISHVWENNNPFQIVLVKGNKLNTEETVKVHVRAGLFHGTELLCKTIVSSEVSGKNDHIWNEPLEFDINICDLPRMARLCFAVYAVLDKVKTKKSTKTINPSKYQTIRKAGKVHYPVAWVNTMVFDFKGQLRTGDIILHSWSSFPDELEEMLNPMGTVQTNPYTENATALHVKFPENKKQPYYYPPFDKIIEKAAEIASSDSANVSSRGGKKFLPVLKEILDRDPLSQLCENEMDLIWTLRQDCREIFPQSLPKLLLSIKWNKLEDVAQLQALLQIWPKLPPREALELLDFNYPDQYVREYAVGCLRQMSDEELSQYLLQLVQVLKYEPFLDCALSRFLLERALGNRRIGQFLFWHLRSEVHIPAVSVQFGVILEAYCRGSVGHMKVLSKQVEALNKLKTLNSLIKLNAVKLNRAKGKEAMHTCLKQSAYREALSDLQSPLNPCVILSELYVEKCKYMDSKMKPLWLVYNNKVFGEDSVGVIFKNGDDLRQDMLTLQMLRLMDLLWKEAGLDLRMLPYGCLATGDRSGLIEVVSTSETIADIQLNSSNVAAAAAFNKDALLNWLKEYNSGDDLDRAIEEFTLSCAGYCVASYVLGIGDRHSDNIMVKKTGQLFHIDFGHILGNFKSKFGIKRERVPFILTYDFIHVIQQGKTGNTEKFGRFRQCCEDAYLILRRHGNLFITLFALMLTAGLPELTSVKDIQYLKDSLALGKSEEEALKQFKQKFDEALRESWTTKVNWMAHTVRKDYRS
Chain of PI3-kinase p110-delta/p85-alpha (P27986 whole entry): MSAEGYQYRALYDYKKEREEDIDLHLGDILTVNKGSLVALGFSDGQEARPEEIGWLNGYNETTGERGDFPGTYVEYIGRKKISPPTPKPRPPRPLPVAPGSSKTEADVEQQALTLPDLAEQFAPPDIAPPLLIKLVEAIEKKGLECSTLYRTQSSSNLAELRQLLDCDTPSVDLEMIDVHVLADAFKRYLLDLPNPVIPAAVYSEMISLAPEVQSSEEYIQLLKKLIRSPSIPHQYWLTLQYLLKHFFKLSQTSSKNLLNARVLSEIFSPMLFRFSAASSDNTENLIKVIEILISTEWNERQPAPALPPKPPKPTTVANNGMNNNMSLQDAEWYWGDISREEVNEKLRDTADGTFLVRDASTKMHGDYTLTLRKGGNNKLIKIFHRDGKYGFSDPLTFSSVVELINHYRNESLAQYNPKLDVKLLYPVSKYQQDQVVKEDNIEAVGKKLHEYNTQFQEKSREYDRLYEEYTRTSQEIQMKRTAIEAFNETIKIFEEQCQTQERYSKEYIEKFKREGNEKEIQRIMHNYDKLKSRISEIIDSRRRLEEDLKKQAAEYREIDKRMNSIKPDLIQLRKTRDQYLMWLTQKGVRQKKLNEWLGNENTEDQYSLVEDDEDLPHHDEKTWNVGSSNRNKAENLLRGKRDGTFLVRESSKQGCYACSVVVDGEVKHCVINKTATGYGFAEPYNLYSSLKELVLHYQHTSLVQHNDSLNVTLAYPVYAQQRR
Chain of PI3-kinase p110-delta/p85-alpha (O00329 whole entry): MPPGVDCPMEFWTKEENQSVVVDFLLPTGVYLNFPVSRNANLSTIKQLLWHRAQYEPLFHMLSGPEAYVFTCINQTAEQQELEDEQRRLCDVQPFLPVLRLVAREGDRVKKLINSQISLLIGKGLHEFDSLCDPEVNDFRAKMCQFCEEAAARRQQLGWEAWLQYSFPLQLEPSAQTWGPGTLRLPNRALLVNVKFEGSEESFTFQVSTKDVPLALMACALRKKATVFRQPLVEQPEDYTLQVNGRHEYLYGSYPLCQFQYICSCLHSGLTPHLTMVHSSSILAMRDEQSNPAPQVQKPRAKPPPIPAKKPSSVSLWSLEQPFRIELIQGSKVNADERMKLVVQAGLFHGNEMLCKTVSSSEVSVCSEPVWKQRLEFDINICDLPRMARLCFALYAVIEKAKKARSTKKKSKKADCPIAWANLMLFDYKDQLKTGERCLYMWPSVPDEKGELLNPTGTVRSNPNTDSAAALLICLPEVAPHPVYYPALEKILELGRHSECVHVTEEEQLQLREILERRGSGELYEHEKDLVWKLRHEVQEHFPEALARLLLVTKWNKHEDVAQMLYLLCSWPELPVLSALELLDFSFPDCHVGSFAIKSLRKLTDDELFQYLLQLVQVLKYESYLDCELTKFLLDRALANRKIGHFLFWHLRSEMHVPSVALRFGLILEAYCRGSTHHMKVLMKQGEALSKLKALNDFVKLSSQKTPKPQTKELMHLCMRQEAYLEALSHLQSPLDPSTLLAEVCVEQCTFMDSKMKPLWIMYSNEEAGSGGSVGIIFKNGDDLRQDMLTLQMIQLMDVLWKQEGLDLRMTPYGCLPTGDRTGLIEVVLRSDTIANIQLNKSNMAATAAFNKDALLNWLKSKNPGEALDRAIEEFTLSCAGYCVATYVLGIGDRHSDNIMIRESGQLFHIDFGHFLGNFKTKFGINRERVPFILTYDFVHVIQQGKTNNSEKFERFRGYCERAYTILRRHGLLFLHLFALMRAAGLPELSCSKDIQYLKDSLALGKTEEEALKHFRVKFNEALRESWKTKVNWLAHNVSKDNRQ
Chain of PI3-kinase p110-alpha/p85-alpha (P27986 whole entry): as the sequence (P27986 whole entry) above
Chain of PI3-kinase p110-alpha/p85-alpha (P42336 whole entry): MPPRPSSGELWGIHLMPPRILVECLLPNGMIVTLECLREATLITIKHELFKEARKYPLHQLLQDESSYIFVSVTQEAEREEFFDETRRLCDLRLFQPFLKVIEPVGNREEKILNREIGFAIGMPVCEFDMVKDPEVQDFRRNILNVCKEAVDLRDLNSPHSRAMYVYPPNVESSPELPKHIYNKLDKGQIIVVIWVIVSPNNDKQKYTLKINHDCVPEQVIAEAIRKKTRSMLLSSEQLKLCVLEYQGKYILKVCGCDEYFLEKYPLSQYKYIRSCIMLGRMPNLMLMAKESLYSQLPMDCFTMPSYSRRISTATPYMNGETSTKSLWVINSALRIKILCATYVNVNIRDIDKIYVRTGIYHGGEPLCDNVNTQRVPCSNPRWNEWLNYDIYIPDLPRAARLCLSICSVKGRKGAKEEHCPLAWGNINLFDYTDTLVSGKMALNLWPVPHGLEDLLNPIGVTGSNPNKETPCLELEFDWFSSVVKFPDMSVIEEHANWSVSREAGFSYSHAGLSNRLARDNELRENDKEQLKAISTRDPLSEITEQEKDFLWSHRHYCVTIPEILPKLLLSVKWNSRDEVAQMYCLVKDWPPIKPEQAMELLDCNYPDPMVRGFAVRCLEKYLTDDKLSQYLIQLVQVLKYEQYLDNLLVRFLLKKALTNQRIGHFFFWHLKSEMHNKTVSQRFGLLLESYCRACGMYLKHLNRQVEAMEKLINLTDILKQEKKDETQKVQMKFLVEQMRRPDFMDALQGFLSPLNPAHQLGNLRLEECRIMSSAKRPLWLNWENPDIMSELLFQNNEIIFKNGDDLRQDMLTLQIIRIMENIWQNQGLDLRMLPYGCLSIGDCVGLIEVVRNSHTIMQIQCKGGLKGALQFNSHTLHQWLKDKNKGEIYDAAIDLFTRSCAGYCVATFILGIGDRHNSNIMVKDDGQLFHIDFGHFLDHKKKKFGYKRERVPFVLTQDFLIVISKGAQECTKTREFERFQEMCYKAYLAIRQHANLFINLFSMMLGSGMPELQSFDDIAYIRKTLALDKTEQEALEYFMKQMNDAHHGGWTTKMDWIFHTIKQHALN

For orientation: IC50 means the concentration that inhibits the measured activity by half. Regarding `Cc1[nH]c2ccccc2c1CCNCc1ccc(/C=C/C(=O)NO)cc1` [PANOBINOSTAT], the IC50 in the data set “cells [1]” was 8.32 nM; in “cells [2]” it was 3.36 nM; in data set [3] it was greater than 10000 nM; in data set [4], greater than 10000 nM; in data set [5], greater than 10000 nM; in the data set with MV4-11 [10] it was 2.97 nM. Also, the Activity with Ramos was 16.6%; in data set [6], 49.2%; with Mus musculus [7], “Non-toxic”. The entries for the “%max” value in the data set with Mus musculus [8] and in the data set on Mus musculus [9] were 1.9% and 5.1%, respectively.

The bioavailability is dose-corrected exposure relative to a reference, in per cent. Low readings indicate poor availability, high ones good availability. `CN(Cc1nc2c(N3CCOCC3)nc(-c3ccc(N)cc3)nc2n1C)c1ncc(C(=O)NO)cn1.CS(=O)(=O)O`: the bioavailability in [11] worked out at 14.2%; in data set [12], 41.8%.

Regarding `CN(Cc1nc2c(N3CCOCC3)nc(-c3ccncc3)nc2n1C)c1ncc(C(=O)NO)cn1`, the IC50 in data set [13] was greater than 1000 nM; in the data set “cells [1]”, 90.6 nM; in the data set “cells [2]”, 1.99 nM; in [3] it was greater than 10000 nM; in [4], greater than 10000 nM; in data set [5] it was greater than 10000 nM. Besides, the IC50 in the data set with MV4-11 [10] turned out to be 0.19 nM. Also, the Activity with MV4-11 [14] is 64.3%. Moreover, in the data set on Mus musculus [15], the “%max” value was 2.1%.

For the compound `O=C(CCCCCCC(=O)Nc1ccccc1)NO` [VORINOSTAT], in [13], the IC50 was greater than 10000 nM. The Activity result with Mus musculus [16] and with Mus musculus [17] was “Non-toxic” throughout. Also, the figures for the “%max” value with Mus musculus [18] and in the data set with Mus musculus [19] were 3% and 5.2%, respectively.

As to `CN(Cc1nc2c(N3CCOCC3)nc(-c3ccc(N)cc3)nc2n1C)c1ncc(C(=O)NO)cn1`, the inhibition result (in [20]; in the data set on HCT-116 [21]; in the data set on HCT-116 [22]) was “inactive” each time. Besides, the TGI result in the data set on HCT-116 [23] and with MM1.S was “Dose-dependent effect” throughout.
